Test results published in the EternaBench riboswitch data.

Tested on: MS2 coat protein
Test: apparent Kd, MS2 coat protein; higher = weaker binding; RNA-MaP array; FMN 200 µM where present
How it was run: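 The apparent Kd is the median of filtered binding-curve fits, one per cluster, to green signal normalised to red-channel RNA signal and control-cluster median Fmax. The clusters were on Illumina sequencing chips, and stalled E. coli RNA polymerase had transcribed the designs on them. Titration used SNAP-549-labelled MS2 coat protein from 0.7 or 1.5 nM, doubling to 3 µM, without and then with constant ligand, in 100 mM Tris-HCl pH 7.5, 80 mM KCl, 4 mM MgCl2, BSA, DTT, yeast tRNA and Tween-20.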

[1] = designed as: OFF switch for flavin mononucleotide, no ligand
[2] = ligand present: flavin mononucleotide, designed as: OFF switch for flavin mononucleotide
[3] = designed as: ON switch for flavin mononucleotide, no ligand
[4] = ligand present: flavin mononucleotide, designed as: ON switch for flavin mononucleotide

Sequence | apparent Kd [1] | apparent Kd [2] | apparent Kd [3] | apparent Kd [4]
AGAAACUACGAGAAGGACAUGUGGUCCUUCAGUUACAUGAGGAUCACCCAUGUAGGAUAUAAAAGUUUCAGGAUCGUGAGAUCA | 6.78 nM | 7.1 nM | – | –
CAGUACUGAGGAUAUACAUGAGGAUCACCCAUGUGUCCCUGCUAGGAAACUAGCAAUAGUAGAAGGCAGUACUG | 17.7 nM | 199 nM | – | –
UUACAGCACGGGUAGGAUAUGUAGGGUGGUACAUGAGGAUCACCCAUGUAUCCACCCUUCGAACGGCAGAAGGGCCUGUCACUGC | – | – | 16.7 nM | 17 nM
UAAAUGUGAGGAUAUUCGAUGAACUCGGAGACGAGUUUAUCGGAGAAGGCACAUGAGGAUCACCCAUGUUCCUU | 22.3 nM | 225 nM | – | –
AGCUGUGGCCGAGGAUAUCUAAAACUCAAAACCGAAAUAUAAUCGGACAUGAGGAUCACCCAUGUAGAGAAGGCGGUCUCAGCA | 78.8 nM | 157 nM | – | –
GUGGUGUAGAUACAGGAUAUGUUGCUCGUAACAUGAGGAUCACCCAUGUAUCUAUGAGAUAAAAUGCAGAAGGGUGCACACCACU | – | – | 357 nM | 19.1 nM
UAUAUAUAGUAAGGAUAUGUAAUUAUUUUAUAGACAGAAGGUACUGACAUGAGGAUCACCCAUGUUUUAGUGUGGGCAUGUAGA | 85.2 nM | 130 nM | – | –
UAGGUUUGUAGUUACAUCCCUACACAGGAUAUGGGUAGUUACAUGAGGAUCACCCAUGUUCGAACUCAGAAGGGUGGAUCGUUA | – | – | 170 nM | 13.8 nM
GGUCGUCACAUCUACAUGAGGAUCACCCAUGUCAAAAGACAUGAGGAUAUGCAUCCUAAUUGGAUGCAGAAGGCAUGGACGACC | – | – | 1280 nM | 66.8 nM
GCUGUCGCGUGAGGAUAUGGUCAGCUUUGCUGACCAGAAGGCAUGUCAAUAGACAUGAGGAUCACCCAUGUGGUUAGGGCGGCU | – | – | 1070 nM | 136 nM
AGCCCGGGAGGAUAUCCAAUAUAUGACAUGAGGAUCACCCAUGUUUCCACUCGUACCUCCGGAGAAGGCCCGGCGA | 19.7 nM | 19.4 nM | – | –
GCUGCAUGCAGAGGAUAUAUAACAUGAGGAUCACCCAUGUAAAAUAUAUGGAUAAACCAGAUAGUAUAGAAGGCUGCAUGCAGC | 22.9 nM | 19.1 nM | – | –
GUGUACAGAGGAUAUACACGAGUAGUUACGAAAGUAACUAUACAUGAGGAUCACCCAUGUAGAAGGCUGUACAC | 19.1 nM | 30.5 nM | – | –
ACAUGAGGAUCACCCAUGUGACAAGAAUGGCUGAUACAGAGACAGGAUAUAGGUGCAUAUCUAACCUAGAAGGGUCAUGACUGG | 35.2 nM | 31.9 nM | – | –
CCGUUACAUGAGGAUCACCCAUGUGAGGAUAUCGGGAUGACUGGCAGCGUGCGGGACUCGAGAAGGCACUGGGC | 46.1 nM | 41.5 nM | – | –
AGGUAACAUGAGGAUCACCCAUGUCAGGAUAUCAGGAAGAUUAGAAUAGAGUAGAGGAUGAGAAGGGACUAUAU | 32 nM | 30.3 nM | – | –
GCUGGGUAGGCAGGAUAUCCUCGCGCAAACACAUGAGGAUCACCCAUGUACACAAAACGUGAUAUGGAGAAGGGCCGACCCACA | – | – | 22.4 nM | 5.72 nM
UUACUCAUGUAAGGAUAUGUAGCCGAAACGGCUGCAGAAGGUACUAAAAUACAUGAGGAUCACCCAUGUCUUUUUAAUUUAGAC | – | – | 216 nM | 50.9 nM
GGGUGGCGUAGAGGAUAUGUGGUACAUGAGGAUCACCCAUGUGCAUAUGAUGUUCGUGUGUCUUCAUAGAAGGCUACGUCGCUA | – | – | 97 nM | 63 nM
CUUUUGUGAGGAUAUUAGUAGUAAAUAUAUAAAAUUACUACUGAGAAGGCACAUGAGGAUCACCCAUGUUCCUC | 31.5 nM | 194 nM | – | –
GCCAAUGUGGAGGAUAUCGACUUCGAAAGAAGUCGAGAAGGCCACACAUGAGGAUCACCCAUGUGAUGCCUGGC | 199 nM | 231 nM | – | –

Sequence | apparent Kd [1] | apparent Kd [2] | apparent Kd [3] | apparent Kd [4]
AGCUGACGAGGAUAUACAUGAGGAUCACCCAUGUUGGUCAAGCGACGAUAGUCGCAAUGUAGAAGGUGUCAGCU | 138 nM | 565 nM | – | –
AAGACGUGGGAAGGAUAUCUGGAAUAUCGGUCGAGAGAAGGUCCCUCGACAUGAGGAUCACCCAUGUAACACGGUCUACCGUGG | – | – | 472 nM | 280 nM
ACGCAGCUGGGUGAGGAUAUCGGUGGUACUACAUGAGGAUCACCCAUGUCCGAAGCUCGGACCUCCGAGAAGGCGCCCGGCUGCG | – | – | 284 nM | 31.4 nM
AUGCCUUAUGUAGGAUAUGCAUAGCAUUGCUAUGCAGAAGGACAUGAGGAUCACCCAUGUAUGUAUUCCAUACAUAUCUGGCAU | 29.5 nM | 343 nM | – | –
AUCAGCUCGUCAGGAUAUACGUCACUGCGUCAGCAGUGUGGUAAGAUAACAUGAGGAUCACCCAUGUAGAAGGGACGAGCUGAU | 7.29 nM | 13.1 nM | – | –
UCGGUGCGAGGAUAUACGUUUGCGCGUUUUCGUUUGCGCGUACAUGAGGAUCACCCAUGUAGAAGGCGCGCGGC | 12.4 nM | 13.7 nM | – | –
UCGUACUUUCGAGGAUAUCGGUGAUAUAUAUUACGAGAAGGCGAUUGUUUGUUUUACGUCUUAGACAUGAGGAUCACCCAUGUA | – | – | 40.4 nM | 30.5 nM
ACAUGUUUUGUAGGAUAUCACUUGUUAUGUUAUAUAUUUGUUAUAAUCUAUUGAGAAGGACAUUUACAUGAGGAUCACCCAUGU | 8.83 nM | 7.08 nM | – | –
AUACCUUAUGAGAAGGCGAUCAUGAAACAUGAUCGAGGAUAUCAUGUAAACAUGAGGAUCACCCAUGUAUGGGUAUUAUGGUAG | – | – | 34 nM | 10.5 nM
UUUGGGUGGCUGGAGGAUAUUCGAGUGGUUACAUGAGGAUCACCCAUGUGUCGCGCGGUACACGAGGAGAAGGCUGGCGGCCGUU | – | – | 50.8 nM | 22.4 nM
GCCAGUUAUGUAGGAUAUGCGAGGCGAGCCUGAGCAGAAGGACAUGAGGAUCACCCAUGUAUUGCGGUUUGAGUUCUGAUCGCU | 23.4 nM | 58.6 nM | – | –
CAUUAAUUCAUUAUAGUAAUUAUACAGGAUAUGUUACAUGAGGAUCACCCAUGUAUUCAUGGUAAACAGAAGGGUAAUACAAGA | 13.8 nM | 16.3 nM | – | –
GGAUACGACAGAGGAUAUACGUGCUAGAGAUACUAGCAAAAUUUCCUCACAUGAGGAUCACCCAUGUAGAAGGCUGUCCUAUCG | 16.2 nM | 337 nM | – | –
UACAUGAGGAUCACCCAUGUUUUGUCGUGUAUGGUAUUUAUCUAGGAUAUCAUUUUAUCUAGUUAUGAGAAGGAGAAUAUUAAU | 36.6 nM | 29.9 nM | – | –
GUGUACAGAGGAUAUACAGGAGCUAGGAAACUAGCAACCUCACAUGAGGAUCACCCAUGUAGAAGGCUGUACAC | 251 nM | 66.7 nM | – | –
CAUGUCCUCACAGGAUAUGCUGGACUUUGUCCAGCAGAAGGGUGAACAUGAGGAUCACCCAUGUUGUGGACAUGUAUAUUUAAG | – | – | 228 nM | 575 nM
CCUCGACAUGAGGAUCACCCAUGUAAGGAUAUGUUGACGAGCCAGAAAUGGCUGGUCAACAGAAGGUAUAUGUA | 31.9 nM | 121 nM | – | –
CGAGGUGGAGUGAGGAUAUCGUGUUCGAAAGAACGUGAGAAGGCACAUGAGGAUCACCCAUGUGAUUCUGCUCG | 45.7 nM | 270 nM | – | –
AAUGGUGGAGGAUAUACAUGAGGAUCACCCAUGUAAAUCACACAUGUGGUCAACGCAUGUAGAAGGCCACUAAA | 62.5 nM | 104 nM | – | –
CCGGAAACGGGUAGCCUGACAUGAGGAUCACCCAUGUAAUACGAGGAUAUGGAUCCUAAUUGGAUCCAGAAGGUGUCAGGCUAC | – | – | 862 nM | 682 nM
GGUUAUUGCAAGGAUAUGCUUUUUUUUUAUUUUGCAGAAGGUGCAACAUGAGGAUCACCCAUGUUGGAGGGUUU | 21.7 nM | 31.9 nM | – | –
